# Cl transport mod: KCC2 (human) Cl- transport modulation. 190,000 compounds, 2.2% hits. Q9H2X9. KCC2 cells, thallium flux FluoZin-2 fluorescence. B-score of Tl+ flux slope (higher = more flux/activation; lower = inhibition) at 10 µM. AID 1456;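 active = thallium flux slope and its plate-corrected score both differing from the plate sample mean at a set confidence after two filtering rounds, in either direction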;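 note: slope of fluorescence scaled to starting intensity during 10 to 20 s after thallium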
# Target sequence (Q9H2X9 whole entry, looked up): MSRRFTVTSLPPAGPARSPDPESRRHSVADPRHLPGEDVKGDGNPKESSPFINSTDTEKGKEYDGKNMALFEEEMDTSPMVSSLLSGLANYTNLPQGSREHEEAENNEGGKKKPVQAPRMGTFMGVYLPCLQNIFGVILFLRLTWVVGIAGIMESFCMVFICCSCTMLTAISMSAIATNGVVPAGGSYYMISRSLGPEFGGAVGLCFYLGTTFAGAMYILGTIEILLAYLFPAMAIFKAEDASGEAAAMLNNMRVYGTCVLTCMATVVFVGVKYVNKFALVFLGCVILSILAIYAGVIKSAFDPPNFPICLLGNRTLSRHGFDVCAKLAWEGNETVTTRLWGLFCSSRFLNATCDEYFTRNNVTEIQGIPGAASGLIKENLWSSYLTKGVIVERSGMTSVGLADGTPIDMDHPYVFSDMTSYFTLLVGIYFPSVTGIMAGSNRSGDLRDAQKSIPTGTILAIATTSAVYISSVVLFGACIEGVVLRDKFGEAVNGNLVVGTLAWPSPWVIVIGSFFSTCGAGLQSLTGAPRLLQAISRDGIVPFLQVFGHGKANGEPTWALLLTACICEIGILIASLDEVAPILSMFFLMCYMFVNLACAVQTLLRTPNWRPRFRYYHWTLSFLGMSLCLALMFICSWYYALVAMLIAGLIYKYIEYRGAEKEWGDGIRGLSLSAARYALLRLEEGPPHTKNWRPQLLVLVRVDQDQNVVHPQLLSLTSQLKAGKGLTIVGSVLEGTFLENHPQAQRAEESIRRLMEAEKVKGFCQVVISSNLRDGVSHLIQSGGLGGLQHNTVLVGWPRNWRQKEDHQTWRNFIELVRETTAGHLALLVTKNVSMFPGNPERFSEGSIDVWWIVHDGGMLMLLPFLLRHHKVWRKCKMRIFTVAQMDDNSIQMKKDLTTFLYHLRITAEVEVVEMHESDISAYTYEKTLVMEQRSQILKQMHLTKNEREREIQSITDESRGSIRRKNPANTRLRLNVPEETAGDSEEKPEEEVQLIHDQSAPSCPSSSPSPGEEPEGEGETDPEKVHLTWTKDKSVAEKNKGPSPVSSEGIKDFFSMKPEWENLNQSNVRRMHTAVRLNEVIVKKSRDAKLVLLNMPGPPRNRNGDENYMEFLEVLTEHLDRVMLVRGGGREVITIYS
# MT stabilize HCS: stabilizes microtubules in HeLa cells | AID 2205 | % tubulin-high responders, % at 10 µM | 200,000 compounds, 0.83% hits | HeLa tubulin immunostaining HCS, 24 h; share of cells brighter than vehicle mean+2SD;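 active = plate Z-score above 3 for both tubulin-high and condensed-nucleus cell shares, with cell loss under 80%, at 10 µM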;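 note: anti alpha tubulin signal scored within the nucleus-defined area of each cell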
# bCat nuc transl: alters nuclear translocation of beta-catenin in HeLa cells. immunofluorescence imaging. nuclear translocation activity, % at 5 µM. 190,000 compounds, 0.3% hits;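 active = nuclear translocation activity above 50% at 5 µM, with a well cell count of 50 or more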;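 note: per-cell ratio of nuclear to cytoplasmic median beta-catenin stain intensity; plate controls were DMSO negative control for no effect and GSK-3 inhibitor IX positive control for full effect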
#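 Test system: human HeLa cells, endogenous beta-catenin. Times: 24 h compound exposure, 37°C. Measured by: beta-catenin immunofluorescence imaging with DAPI.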
# WT yeast gro inh: growth inhibition of WT yeast, mitochondrial fusion screen; mitochondrial fusion phenotypic screen, WT strain; inhibition, % at 10 µM; 190,000 compounds, 2.1% hits; AID 1362; in the data active = inhibition above about 58%; tested in S. cerevisiae
# Pf gamet viab: inhibitors of late stage P. falciparum gametocyte viability | P. falciparum stage V gametocytes, ATP luminescence, 24 h | inhibition, % at 10.9 µM | 150,000 compounds, 0.065% hits | AID 743093;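 active = inhibition above the mean plus 3 SD of compounds within the control limits, set per campaign, cut at about 38% in these data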;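 note: 0% = DMSO wells and 100% = medium only without gametocytes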
# * marks the source's active call; other numbers are inactive results; i = inactive; nt = not tested or not shown. An excerpt weighted towards active compounds, which were near 4% of everything screened.
SMILES,Cl transport mod,MT stabilize HCS,bCat nuc transl,WT yeast gro inh,Pf gamet viab
CCOc1ccc(/C=N/OCC(=O)Nc2ccc(OCc3ccccc3)cc2)cc1OC,1.09,2.5,-2.3,3.2,8.9
COc1ccc2sc(NC(=O)c3ccco3)nc2c1,0.0644,3.4,-5.8,16.9,nt
COc1ccc(C(=O)Nc2ccc3[nH]c(-c4cccc(OC)c4)cc(=O)c3c2)cc1,-0.281,31.9*,55.7*,16.1,-17.5
CCC(CO)[n+]1c(C)cc(/C=C2\Sc3ccccc3N2Cc2ccccc2)cc1C (stereo unspecified),i,5.9,16.5,58.5*,14.9
COc1cc(/C=N\NC(=O)C2CC3C=CC2C3)ccc1O (stereo unspecified),-0.197,2.7,-2.0,4.0,-14.2
Cc1ccc(CNC(=O)C(Cc2ccccc2)NS(=O)(=O)c2cccs2)cc1 (stereo unspecified),nt,0.9,2.3,43.0,nt
Cc1cccc(C(=O)NC2CCN(S(=O)(=O)c3ccc(F)cc3)CC2)c1,nt,nt,nt,nt,-14.1
O=C(Nc1cccn(Cc2c(F)cccc2Cl)c1=O)NC1CCCCC1,-0.428,16.9*,-0.7,17.8,-21.3
CC(=O)N(CCC(Cc1ccccc1)c1ccc2c(c1)OCO2)Cc1ccccc1F (stereo unspecified),nt,0.8,4.6,77.8*,4.7
Cc1ccc(OCCSCc2nc3ccccc3[nH]2)cc1,nt,0.9,nt,45.8,nt
CCOC(=O)c1sc(NC(=O)CCN2CCN(C)CC2)c(C(=O)OCC)c1C,0.87,2.3,0.5,1.9,-2.4
Cn1ccnc1C(=O)c1cc(SCC(=O)NCc2ccccc2)nc2ccccc12,-1.39,16.3*,-2.1,-5.7,-12.8
COc1ccc(C(C)=O)cc1CSc1nnc(Nc2ccc(C)cc2C)s1,-2.35,5.4,-0.4,61.2*,3.6
COc1ccc(NC(=S)Nc2ccc(C)c(S(=O)(=O)N3CCCCC3)c2)cc1,0.322,2.0,4.8,-18.8,nt
COc1cc(C2CC(=O)c3cnc(N4CCN(Cc5ccccc5)CC4)nc3C2)cc(OC)c1OC (stereo unspecified),-0.504,43.1*,83.1*,1.5,nt
Fc1cccc(Cl)c1CNCc1cccnc1,nt,nt,nt,nt,-13.0
C=CCn1c(COc2ccc(OC)cc2)nnc1SCn1nnc2ccccc2c1=O,-0.0699,2.2,0.7,0.8,-14.3
CS(=O)(=O)c1nc2ccccc2n1Cc1ccccc1,0.836,2.9,2.2,93.8*,-13.9
O=S(=O)(NCCN1CCOCC1)c1cccc(C(F)(F)F)c1,nt,nt,nt,nt,3.9
COc1ccc2c(c1)CCC1=C2NC(=S)NC1c1ccc(N(C)C)cc1 (stereo unspecified),0.282,2.5,2.8,81.4*,-7.8
CCCCS(=O)(=O)/C=C\C=C/S(=O)(=O)CCCC,-1.59,2.8,4.7,87.6*,nt
CCCCC(=O)NC(=S)NNC(=O)CCc1ccccc1,6.86,nt,0.4,nt,-11.6
CC(C)Oc1ccc(OCCSc2nc3ccccc3n2CC(=O)O)cc1,nt,nt,nt,nt,6.1
Cc1ccc(S(=O)(=O)N(CC(=O)N=Nc2c(O)[nH]c3ccccc23)c2cccc(C)c2)cc1,-0.0461,19.5*,63.6*,14.9,-10.1
CCC(=O)N1CCN(c2cc(N3CCN(C)CC3)c(F)cc2[N+](=O)[O-])CC1,-0.173,2.2,-6.8,9.0,2.1
SMILES,Cl transport mod,MT stabilize HCS,bCat nuc transl,WT yeast gro inh,Pf gamet viab
COc1cc2c(cc1NC(=O)CN1C(=O)NC3(CCc4ccccc43)C1=O)oc1ccccc12 (stereo unspecified),0.469,42.4,0.3,66.0*,12.1
CC1CCN(C(=S)NC(=O)c2ccccc2)CC1,36.4*,1.4,nt,0.7,-36.1
NNc1nc2c(Cl)ccc(Cl)c2s1,-1.4,1.8,1.0,18.8,-8.8
COc1ccc(-c2cc(-c3cccs3)nc(OC)c2C#N)cc1OC,0.00979,9.6*,50.4*,4.9,22.4
O=C(c1ccc(NC(=S)Nc2ccc(Cl)c(Cl)c2)cc1)N1CCCC1,0.248,3.1,0.0,80.5*,3.9
Cc1onc(-c2c(F)cccc2Cl)c1C(=O)Nc1sc2c(c1C(N)=O)CCC2,-0.148,31.5*,nt,67.2*,nt
Cc1cn([C@H](C(=O)NCCCCCCCCCCC(=O)N2CCN(C(=O)OC(C)(C)C)CC2)[C@@H](C)O)nn1,nt,nt,nt,nt,-14.2
CCOC(=O)C(C)Sc1nc(-c2ccccc2)nc2ccccc12 (stereo unspecified),1.13,2.3,-1.1,25.9,1.2
CCOc1ccccc1N1CCN(CC(=O)NCCc2ccc(S(N)(=O)=O)cc2)CC1,0.804,6.0,-4.8,-1.6,-0.3
S=C(NCc1ccco1)N1CCN(c2ccccc2Cl)CC1,-2.03,4.8,-2.5,71.8*,nt
COc1cccc(C(=O)N2CCCc3ccccc32)c1,-0.177,2.8,1.3,-14.0,2.4
COC(=O)c1ccccc1NC(=O)CCCn1nc([N+](=O)[O-])c(Br)c1C,-1.12,2.0,-1.8,21.6,-0.1
O=C(NC(=S)N1CCN(c2ccc(Cl)cc2[N+](=O)[O-])CC1)c1cccs1,70.9*,8.3,-1.7,71.6,nt
COc1cc(C#N)c(NC(=S)N2CCOCC2)cc1OC,nt,1.9,-1.3,-2.9,nt
CC1=NN(c2ccc(C)cc2C)C(=O)C1C(c1ccccc1)C1C(=O)N(c2ccc(C)cc2C)N=C1C (stereo unspecified),-0.46,2.4,2.3,73.3*,nt
Cc1ccccc1CN(C)CC(=O)Nc1c(C)cccc1C(C)C,-0.196,3.8,-1.2,8.1,15.8
Cc1ccc(N2CN(Cc3ccco3)CNC2=S)c(C)c1,-0.301,3.0,0.4,-6.2,-13.9
O=C(O)c1ccccc1C(=O)c1ccc2c(c1)N(Cc1ccc(Cl)c(Cl)c1)C(=O)CO2,-1.84,4.2,-0.6,62.9*,nt
O=C(N/N=C/c1c[nH]c2ccccc12)c1[nH]c2ccc(Br)cc2c1-c1ccccc1,0.842,7.9,8.0,96.0*,-11.9
CCN(C(=O)c1ccc(C)c(Br)c1)c1ccccc1,-1.23,2.3,-1.6,10.8,-14.1
Cc1cccc(NC(=S)NNC(=O)c2csc3c2CCC(C)C3)c1 (stereo unspecified),25.1*,2.1,0.5,37.4,nt
Cc1ccccc1CN1C(=O)CSc2ccc(C(=O)N3CCOCC3)cc21,-0.318,37.8*,nt,nt,-5.0
C=CCNC(=S)N(Cc1ccccc1)Cc1ccccc1,-0.105,6.5,-1.7,66.3,-9.8
COc1ccc(OCC(O)CNC(=O)Nc2ccc(F)cc2)cc1 (stereo unspecified),-0.999,nt,0.4,nt,-10.6
O=C(NC(=S)N1CCOCC1)c1ccc([N+](=O)[O-])cc1,0,4.0,-1.2,1.4,-8.1
SMILES,Cl transport mod,MT stabilize HCS,bCat nuc transl,WT yeast gro inh,Pf gamet viab
Cc1ccc(N=Nc2c(N)nn(-c3ccccc3)c2N)cc1,0.15,10.3*,1.6,11.1,18.6
CC(C)(C)OC(=O)CN1C(=O)C(Sc2n[nH]c(-c3ccccc3)n2)CCc2ccccc21 (stereo unspecified),-0.861,3.7,nt,32.0,4.9
O=C(c1cc(C2CC2)nc2ccc(Br)cc12)N1N=C(C(F)F)CC1(O)C(F)F (stereo unspecified),-2.68,3.6,-1.2,74.2*,-19.7
Cc1cc(=O)oc(C)c1C(=O)Nc1ccc2nsnc2c1,nt,1.5,-5.8,94.1*,nt
CCc1ccc(-c2cc(C(F)(F)F)n3nc(C(=O)Nc4cnn(Cc5ccc(C)cc5)c4)cc3n2)s1,-0.123,2.8,nt,2.8,nt
CC(C)Nc1nc(Oc2ccc(Cl)cc2Cl)cc(C(F)(F)F)n1,nt,1.2,-3.7,38.0,-7.0
COC(=O)c1c(NC(NC(=O)C(C)C)C(Cl)(Cl)Cl)sc2c1CCCC2 (stereo unspecified),-0.165,4.2,1.2,76.6*,2.4
CO/N=C\c1cc(C(=O)c2ccc(Cl)cc2Cl)cn1C,0.203,2.7,0.8,60.2*,nt
Cc1cc(C)n(CC(O)CN2c3ccccc3Sc3ccccc32)n1 (stereo unspecified),nt,3.3,-3.0,72.7*,-3.0

# Screens (PubChem)
